From ChEMBL document CHEMBL3045489, “Synthesis, fungicidal activity, and QSAR of a series of 2-dichlorophenyl-3-triazolylpropyl ethers” (J Agric Food Chem, 2000)
≈ marks a conversion by molar mass, not a printed value.

Key:
[1] = tested on: Cercospora beticola; experiment: Antifungal activity against Cercospora beticola assessed as inhibition of radial growth on potato dextrose; assay type: functional, organism-based
Method in brief: (§1)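 Radial growth inhibition on potato dextrose or Czapek agar across 100-0.1 mg L-1. ED50 calculated for each compound.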

[2] = tested on: Botrytis cinerea; experiment: Antifungal activity against Botryotinia fuckelianaassessed as inhibition of radial growth on potato dextrose; assay type: functional, organism-based; method in brief: as §1
[3] = tested on: Podosphaera fuliginea; experiment: Fungicidal activity against Podosphaera fuliginea inoculated in […] placed in growth room after 24 hr incubation assessed as direct protection after 6 to 10 days; assay type: functional
[4] = tested on: Fusarium graminearum; experiment: Antifungal activity against Fusarium graminearum assessed as inhibition of radial growth on potato dextrose; assay type: functional, organism-based; method in brief: as §1
[5] = tested on: Bipolaris maydis; experiment: Antifungal activity against Cochliobolus heterostrophus assessed as inhibition of radial growth on potato dextrose; assay type: functional, organism-based; method in brief: as §1
[6] = tested on: Ustilago maydis; experiment: Antifungal activity against Ustilago maydis assessed as inhibition of radial growth on potato dextrose; assay type: functional, organism-based; settings: Mycosarcoma maydis
[7] = tested on: Pyrenophora teres; experiment: Antifungal activity against Pyrenophora teres assessed as inhibition of radial growth on potato dextrose; assay type: functional, organism-based
[8] = tested on: Uromyces appendiculatus; experiment: Fungicidal activity against Uromyces appendiculatus inoculated in Phaseolus vulgaris placed in growth room after 24 hr incubation assessed as direct protection after 6 to 10 days; assay type: functional
Method in brief: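 Bean plants grown at 22 ± 1 °C, 80 ± 10% RH. Compound in acetone/water (1:4 v/v) with Tween 20 (0.4 mg mL-1) was sprayed on leaves until moist at 100 to 0.001 mg L-1. One day later leaves were inoculated with U. appendiculatus uredospores (1 × 10^5 spores mL-1), held 24 h at 22 ± 2 °C and 100% RH, then moved to the growth room. Scored at 6, 8 and 10 days as MIC.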

[9] = tested on: Oculimacula yallundae; experiment: Antifungal activity against Oculimacula yallundae assessed as inhibition of radial growth on potato dextrose; assay type: functional, organism-based; method in brief: as §1
[10] = tested on: Podosphaera fuliginea; experiment: Fungicidal activity against Podosphaera fuliginea inoculated in […] placed in growth room after 24 hr incubation assessed as disease cure after 24 hr of inoculation; assay type: functional

Compound	EC50 [1] [µg/mL]	EC50 [2] [µg/mL]	MIC [3] [µg/mL]	EC50 [4] [µg/mL]	EC50 [5] [µg/mL]	EC50 [6] [µg/mL]	EC50 [7] [µg/mL]	MIC [8] [µg/mL]	EC50 [9] [µg/mL]	MIC [10] [µg/mL]
Clc1ccc(C(COCc2ccc3ccccc3c2)Cn2cncn2)c(Cl)c1 (racemic)	0.23 (≈ 0.558 µM)	2.8 (≈ 6.79 µM)	50 (≈ 121 µM)	130 (≈ 315 µM)	0.15 (≈ 0.364 µM)	0.18 (≈ 0.437 µM)	0.25 (≈ 0.606 µM)	120 (≈ 291 µM)	1 (≈ 2.43 µM)	
Clc1ccc(C(COCc2ccc(-c3ccccc3)cc2)Cn2cncn2)c(Cl)c1 (racemic)	0.18 (≈ 0.411 µM)	2.8 (≈ 6.39 µM)	10 (≈ 22.8 µM)	> 200	0.18 (≈ 0.411 µM)	0.03 (≈ 0.0684 µM)	0.55 (≈ 1.25 µM)	28 (≈ 63.9 µM)	0.5 (≈ 1.14 µM)	6 (≈ 13.7 µM)
Clc1ccc(C(COCc2cccc(Oc3ccccc3)c2)Cn2cncn2)c(Cl)c1 (racemic)	0.14 (≈ 0.308 µM)	8 (≈ 17.6 µM)	12 (≈ 26.4 µM)	> 200	150 (≈ 330 µM)	0.16 (≈ 0.352 µM)	0.85 (≈ 1.87 µM)	50 (≈ 110 µM)	5 (≈ 11 µM)	
Clc1ccc(C(COCc2ccc(OCc3ccccc3)cc2)Cn2cncn2)c(Cl)c1 (racemic)	0.2 (≈ 0.427 µM)	3.5 (≈ 7.47 µM)	10 (≈ 21.4 µM)	> 200	0.15 (≈ 0.32 µM)	0.14 (≈ 0.299 µM)	0.22 (≈ 0.47 µM)	35 (≈ 74.7 µM)	0.5 (≈ 1.07 µM)	
Clc1ccc(C(COCc2ccc(OCc3cccc(OCc4ccccc4)c3)cc2)Cn2cncn2)c(Cl)c1 (racemic)	0.9 (≈ 1.57 µM)	25 (≈ 43.5 µM)		> 200		0.2 (≈ 0.348 µM)	1.3 (≈ 2.26 µM)	140 (≈ 244 µM)	1.8 (≈ 3.13 µM)	
Clc1ccc(C(COCc2ccc(OCc3ccc(OCc4ccccc4)cc3)cc2)Cn2cncn2)c(Cl)c1 (racemic)	0.18 (≈ 0.313 µM)	100 (≈ 174 µM)		> 200		0.2 (≈ 0.348 µM)	0.2 (≈ 0.348 µM)	> 100	0.16 (≈ 0.278 µM)	
Clc1ccc(C(COCc2cccs2)Cn2cncn2)c(Cl)c1 (racemic)	0.2 (≈ 0.543 µM)	2 (≈ 5.43 µM)	100 (≈ 272 µM)	1.5 (≈ 4.07 µM)	0.2 (≈ 0.543 µM)	0.1 (≈ 0.272 µM)	0.7 (≈ 1.9 µM)	200 (≈ 543 µM)	1.2 (≈ 3.26 µM)	
C=C(C)COCC(Cn1cncn1)c1ccc(Cl)cc1Cl (racemic)	0.15 (≈ 0.46 µM)	1.2 (≈ 3.68 µM)	50 (≈ 153 µM)	13 (≈ 39.8 µM)	0.1 (≈ 0.307 µM)	0.25 (≈ 0.766 µM)	0.75 (≈ 2.3 µM)	150 (≈ 460 µM)	0.5 (≈ 1.53 µM)	
CC(C)=CCOCC(Cn1cncn1)c1ccc(Cl)cc1Cl (racemic)	0.18 (≈ 0.529 µM)	0.9 (≈ 2.65 µM)	100 (≈ 294 µM)	40 (≈ 118 µM)	0.13 (≈ 0.382 µM)	0.22 (≈ 0.647 µM)	0.5 (≈ 1.47 µM)	160 (≈ 470 µM)	1 (≈ 2.94 µM)	
C=C(Cl)COCC(Cn1cncn1)c1ccc(Cl)cc1Cl (racemic)	0.23 (≈ 0.664 µM)	0.8 (≈ 2.31 µM)		12 (≈ 34.6 µM)		0.5 (≈ 1.44 µM)	2 (≈ 5.77 µM)	> 100	0.5 (≈ 1.44 µM)	
Clc1ccc(C(COC/C=C/c2ccccc2)Cn2cncn2)c(Cl)c1 (racemic)	0.2 (≈ 0.515 µM)	3 (≈ 7.73 µM)	10 (≈ 25.8 µM)	40 (≈ 103 µM)	0.18 (≈ 0.464 µM)	0.1 (≈ 0.258 µM)	0.47 (≈ 1.21 µM)	140 (≈ 361 µM)	1.3 (≈ 3.35 µM)	
Clc1ccc(C(COCCCc2ccccc2)Cn2cncn2)c(Cl)c1 (racemic)	0.18 (≈ 0.461 µM)	2.3 (≈ 5.89 µM)	100 (≈ 256 µM)	18 (≈ 46.1 µM)	0.19 (≈ 0.487 µM)	0.15 (≈ 0.384 µM)	1.3 (≈ 3.33 µM)	200 (≈ 512 µM)	2.3 (≈ 5.89 µM)	
N#CCCOCC(Cn1cncn1)c1ccc(Cl)cc1Cl (racemic)	4 (≈ 12.3 µM)	18 (≈ 55.4 µM)	60 (≈ 185 µM)	32 (≈ 98.4 µM)	8.5 (≈ 26.1 µM)	4 (≈ 12.3 µM)	32 (≈ 98.4 µM)	250 (≈ 769 µM)	20 (≈ 61.5 µM)	
